Laboratory results as given in ChEMBL document CHEMBL4251713, “Bioassay- and Chemistry-Guided Isolation of Scalemic Caged Prenylxanthones from the Leaves of Garcinia bracteata” (2018).
Counter-ions that a name gives are not always drawn.

Columns and labels:
[1] = test system: K562; experiment: Growth inhibition of human K562 cells measured after 3 days by trypan blue assay; format: functional; conditions: K562, 72 h
Summary of the method: (§1)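 Human leukemia cells exposed to compound for 3 days. Growth assessed by trypan blue method with total cell counts, and inhibition calculated relative to untreated control cells. GI50 taken as the concentration giving 50% growth inhibition. Doxorubicin hydrochloride and gambogic acid included as positive controls.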

[2] = test system: HL-60; experiment: Growth inhibition of human HL60 cells measured after 3 days by trypan blue assay; format: functional; conditions: HL-60, 72 h; summary of the method: as §1

Row | SMILES | GI50 [1] | GI50 [2]
1 | C=CC(C)(C)c1c(O)cc(O)c2c1O[C@]13[C@H](C2=O)[C@@H](OC)[C@@H]2C[C@H]1C(C)(C)O[C@@]3(/C=C/C(C)(C)O)C2=O | 3.8 µM | 8.8 µM
2 | CC(C)=CCC12OC(C)(C)C3CC4(Oc5c(c(O)cc6c5C(C)(C)[C@@H](C)O6)C(=O)C4=CC31)C2=O (some centres undefined) | 1.7 µM | 0.7 µM
3 | C=CC(C)(C)c1c(O)cc(O)c2c1OC13C(=CC4CC1C(C)(C)OC3(CC=C(C)C)C4=O)C2=O (centres undefined) | 1 µM | 0.4 µM
4 | CC(C)=CC[C@@]12OC(C)(C)[C@H]3C[C@H](C=C4C(=O)c5c(O)cc6c(c5O[C@]431)C(C)(C)[C@H](CO)O6)C2=O | 2.1 µM | 1.1 µM
5 | C=CC(C)(C)c1c(O)cc(OC)c2c1OC13C(C2=O)[C@@H](OC)[C@@H]2C[C@H]1C(C)(C)O[C@@]3(CC=C(C)C)C2=O (some centres undefined) | 1.6 µM | 3.4 µM
6 | CC(C)=CC[C@@]12OC(C)(C)[C@H]3C[C@H](C=C4C(=O)c5c(O)cc6c(c5O[C@]431)C(C)(C)[C@@H](C)O6)C2=O | 2.1 µM | 1.2 µM
7 | C=CC(C)(C)c1c(OC)cc(O)c2c1OC13C(=CC4CC1C(C)(C)OC3(CC=C(C)C)C4=O)C2=O (centres undefined) | 0.8 µM | 0.2 µM
8 | C=CC(C)(C)c1c(O)cc(O)c2c1O[C@]13[C@H](C2=O)[C@@H](OCC)[C@@H]2C[C@H]1C(C)(C)OC3(CC=C(C)C)C2=O | 2.1 µM | 4.5 µM
9 | C=CC(C)(C)c1c(OC)cc(O)c2c1OC13CC4C(C=C1C2=O)C(CC=C(C)C)(OC4(C)C)C3=O (centres undefined) | 1.5 µM | 1 µM
10 | C=CC(C)(C)c1c(O)cc(O)c2c1O[C@]13CC4[C@H]([C@@H](OC)C1C2=O)[C@@](CC=C(C)C)(OC4(C)C)C3=O (some centres undefined) | 3.5 µM | 6.5 µM
11 | CC(C)=CC[C@@]12OC(C)(C)[C@H]3C[C@H](C=C4C(=O)c5c(O)cc6c(c5O[C@]431)C(C)(C)[C@@H](CO)O6)C2=O | 2.1 µM | 1.1 µM
12 | C=CC(C)(C)c1c(O)cc(O)c2c1OC13CC4C(C=C1C2=O)C(CC=C(C)C)(OC4(C)C)C3=O (centres undefined) | 1.3 µM | 0.8 µM
13 | CC(C)=CC[C@@]12OC(C)(C)C3C[C@H](C=C4C(=O)c5c(O)cc6c(c5O[C@]431)C(C)(C)[C@H](C)O6)C2=O | 3.6 µM | 1.9 µM
14 | C=CC(C)(C)c1c(O)cc(O)c2c1O[C@]13C(C2=O)[C@@H](OC)[C@@H]2C[C@H]1C(C)(C)O[C@@]3(CC=C(C)C)C2=O (some centres undefined) | 3.4 µM | 7.3 µM
15 | CC(C)=CCC12OC(C)(C)C3CC4(Oc5c(c(O)cc6c5C(C)(C)[C@H](C)O6)C(=O)C4=CC31)C2=O (some centres undefined) | 1.6 µM | 0.9 µM
16 | COc1cccc2c1C(=O)c1c(O)c3c(c(O)c1C2=O)C[C@@](O)(C(=O)CO)C[C@@H]3O[C@H]1C[C@H](N)[C@H](O)[C@H](C)O1 [DOXORUBICIN HYDROCHLORIDE] | 0.02 µM | 0.02 µM
17 | CC(C)=CCC[C@]1(C)C=Cc2c(O)c3c(c(CC=C(C)C)c2O1)O[C@]12C(=C[C@@H]4C[C@H]1C(C)(C)O[C@@]2(C/C=C(/C)C(=O)O)C4=O)C3=O [GAMBOGIC ACID] | 0.6 µM | 0.3 µM
